Test results as given in ChEMBL document CHEMBL1125383, “Benzazepinone calcium channel blockers. 4. Structure-activity overview and intracellular binding site” (J Med Chem, 1992).
pIC50: −log10 of the molar value.

Columns and labels:
[1] = Concentration required to cause 50% relaxation of maximal contraction in circumferential rabbit aorta strips in response to KCl (100 mM); type: functional, tissue-based, Oryctolagus cuniculus
[2] = biological target: T1, Voltage-gated L-type calcium channel (Rattus norvegicus, UniProt P22002+Q02485+P27732); experiment: Percentage decrease in blood pressure at a dose of 135 uM/kg for 12-18 hr in spontaneously hypertensive rats.; type: functional, tissue-based
Summary of the method: (§1)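 Spontaneously hypertensive rats, n = 5, given 135 µmol/kg orally; systolic pressure recorded directly; maximum percent fall from predrug control noted within 0-6, 6-12 and 12-18 h windows after dosing; mean of five rats.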

[3] = biological target: T1, Voltage-gated L-type calcium channel; experiment: Percentage decrease in blood pressure at a dose of 135 uM/kg for 0-6 h in spontaneously hypertensive rats.; type: functional, tissue-based; summary of the method: as §1
[4] = Partition coefficient (logP); type: physicochemical; conditions: octanol/water
[5] = biological target: T1, Voltage-gated L-type calcium channel; experiment: Percentage decrease in blood pressure at a dose of 135 uM/kg for 6-12 hr in spontaneously hypertensive rats.; type: functional, tissue-based; summary of the method: as §1

| Compound | pIC50 ([1]; Oryctolagus cuniculus, Aorta) | logP [4] | pIC50 [1] | Decrease in blood pressure [2] | Decrease in blood pressure [3] | Decrease in blood pressure [5] |
| --- | --- | --- | --- | --- | --- | --- |
| C=CCN(C)CCN1C(=O)[C@H](OC(C)=O)[C@H](c2ccc(OC)cc2)Cc2c1cccc2C(F)(F)F | 6.77 | – | – | 25% | 28% | 26% |
| COc1ccc([C@@H]2Cc3cc(C(F)(F)F)ccc3N(CCN(C)C)C(=O)[C@@H]2OC(C)=O)cc1 | 5.72 | 2.8 | – | 18% | 19% | 19% |
| COc1ccc([C@@H]2Cc3c(C(N)=O)cccc3N(CCN(C)C)C(=O)[C@@H]2OC(C)=O)cc1 | < 4.52 | -1 | – | 12% | 13% | 12% |
| COc1ccc([C@@H]2Cc3cc(OC(F)F)ccc3N(CCN(C)C)C(=O)[C@@H]2OC(C)=O)cc1 | 6.02 | 1.8 | – | 16% | 12% | 13% |
| COc1ccc([C@@H]2Cc3c(OC)cccc3N(CCN(C)C)C(=O)[C@@H]2OC(C)=O)cc1 | – | 1.9 | – | 1% | 0% | 0% |
| C=CC[C@H]1C(=O)N(CCN(C)C)c2ccccc2C[C@H]1c1ccc(OC)cc1 | – | 3.3 | – | 18% | 25% | 23% |
| COc1ccc([C@@H]2Cc3cc(OC(=O)C(C)(C)C)ccc3N(CCN(C)C)C(=O)[C@@H]2OC(C)=O)cc1 | 5.28 | 2.9 | – | 16% | 13% | 14% |
| COc1ccc([C@@H]2Cc3c(cccc3C(F)(F)F)N(CCN(C)C)C(=O)[C@@H]2C)cc1OC | 5.42 | – | – | 5% | 3% | 5% |
| CCOC(=O)c1cccc2c1C[C@@H](c1ccc(OC)cc1)[C@@H](OC(C)=O)C(=O)N2CCN(C)C | – | 2.2 | – | 5% | 4% | 6% |
| CNC(=O)CN1C(=O)[C@H](OC(C)=O)[C@H](c2ccc(OC)cc2)Cc2c1cccc2C(F)(F)F | 5.21 | – | – | 10% | 13% | 8% |
| CNCCN1C(=O)[C@H](OC(C)=O)[C@H](c2ccc(OC)cc2)Cc2c1cccc2C(F)(F)F | – | – | – | 32% | 32% | 34% |
| COc1ccc([C@@H]2Cc3c(Cl)cccc3N(CCN(C)C)C(=O)[C@@H]2OC(C)=O)cc1 | – | 2.4 | – | 11% | 9% | 8% |
| COc1ccccc1[C@@H]1Cc2cc(Cl)ccc2N(CCN(C)C)C(=O)[C@@H]1OC(C)=O | – | – | – | 0% | 2% | 2% |
| COc1ccc([C@@H]2Cc3ccccc3N(CCN(C)C)C(=O)[C@@H]2OC(C)=O)cc1 | – | 1.2 | – | 13% | 8% | 8% |
| COc1ccc([C@@H]2Cc3cc(C(F)(F)F)ccc3N(CCN(C)C)C(=O)[C@@H]2CC(C)=O)cc1 | – | 2.7 | – | 28% | 23% | 28% |
| COc1ccc([C@@H]2Cc3cc(OC)ccc3N(CCN(C)C)C(=O)[C@@H]2OC(C)=O)cc1 | – | 1.2 | – | 10% | 15% | 8% |
| COc1cccc([C@@H]2Cc3cc(Cl)ccc3N(CCN(C)C)C(=O)[C@@H]2OC(C)=O)c1 | – | – | – | 3% | 5% | 2% |
| CCC[C@H]1C(=O)N(CCN(C)C)c2ccccc2C[C@H]1c1ccc(OC)cc1 | 6.47 | – | – | 12% | 10% | 11% |
| CNCCN1C(=O)[C@H](OC(C)=O)[C@H](c2ccc(OCOC)cc2)Cc2c1cccc2C(F)(F)F | – | – | – | 8% | 6% | 8% |
| CNCCN1C(=O)[C@H](OC(C)=O)[C@H](c2ccc(OCCOC)cc2)Cc2c1cccc2C(F)(F)F | 4.41 | – | – | 7% | 5% | 5% |
| COc1ccc([C@@H]2Cc3c(cccc3C(F)(F)F)N(CCN(C)CCCCc3ccccc3)C(=O)[C@@H]2OC(C)=O)cc1 | 7.14 | – | – | 24% | 28% | 23% |

Second part, led by results:

| pIC50 ([1]; Oryctolagus cuniculus, Aorta) | logP [4] | pIC50 [1] | Compound | Decrease in blood pressure [2] | Decrease in blood pressure [3] | Decrease in blood pressure [5] |
| --- | --- | --- | --- | --- | --- | --- |
| 7.00 | 4.6 | – | C=CC[C@H]1C(=O)N(CCN(C)C)c2cccc(C(F)(F)F)c2C[C@H]1c1ccc(OC)cc1 | 29% | 24% | – |
| 6.44 | – | – | COc1ccc([C@@H]2Cc3c(cccc3C(F)(F)F)N(CC(C)N(C)C)C(=O)[C@@H]2C)cc1 (stereo in doubt; 15l) | 14% | 26% | 17% |
| 5.96 | – | – | COc1ccc([C@@H]2Cc3c(cccc3C(F)(F)F)N(CCCN(C)C)C(=O)[C@@H]2C)cc1 | 24% | 24% | 22% |
| 6.48 | – | – | CNc1ccc([C@@H]2Cc3c(cccc3C(F)(F)F)N(CCN(C)C)C(=O)[C@@H]2C)cc1 | 20% | 14% | 18% |
| 6.02 | 4.9 | – | CCC[C@H]1C(=O)N(CCN(C)C)c2cccc(C(F)(F)F)c2C[C@H]1c1ccc(OC)cc1 | 24% | 14% | 19% |
| 7.12 | – | – | COc1ccc([C@@H]2Cc3c(cccc3C(F)(F)F)N(CCN(C)C)C(=O)[C@@H]2C)cc1 | 22% | 28% | 22% |
| 6.09 | – | – | COc1ccc([C@@H]2Cc3c(cccc3C(F)(F)F)N(CCN(C)C(C)C)C(=O)[C@@H]2C)cc1 | 14% | 18% | 15% |
| 5.48 | – | – | C#CCN(C)CCN1C(=O)[C@H](OC(C)=O)[C@H](c2ccc(OC)cc2)Cc2c1cccc2C(F)(F)F | 25% | 26% | 25% |
| 6.72 | – | – | CCCN(C)CCN1C(=O)[C@H](OC(C)=O)[C@H](c2ccc(OC)cc2)Cc2c1cccc2C(F)(F)F | 28% | 27% | 26% |
| 5.66 | – | – | COc1ccc([C@@H]2Cc3c(cccc3C(F)(F)F)N(CCN(C)C(C)=O)C(=O)[C@@H]2O)cc1 | – | – | – |
| – | 2.1 | – | COc1ccc([C@@H]2Cc3c(cccc3C(F)(F)F)N(CCN(C)C)C(=O)[C@@H]2O)cc1 | 28% | 21% | 26% |
| 5.62 | – | – | CCc1ccc([C@@H]2Cc3c(cccc3C(F)(F)F)N(CCN(C)C)C(=O)[C@@H]2C)cc1 | 13% | 20% | 14% |
| – | – | 6.40 | COc1ccc([C@@H]2Cc3c(cccc3C(F)(F)F)N(CC(C)N(C)C)C(=O)[C@@H]2C)cc1 (stereo in doubt; 15m) | 12% | – | 16% |
| 6.80 | – | – | C[C@H]1C(=O)N(CCN(C)C)c2cccc(C(F)(F)F)c2C[C@H]1c1ccc(O)cc1 | 7% | 10% | 5% |
| 5.21 | – | – | COc1ccc([C@@H]2Cc3c(cccc3C(F)(F)F)N(CC[N+](C)(C)C)C(=O)[C@@H]2C)cc1.[I-] | 21% | 25% | 22% |
| 6.14 | – | – | CSc1ccc([C@@H]2Cc3c(cccc3C(F)(F)F)N(CCN(C)C)C(=O)[C@@H]2C)cc1 | 5% | 12% | 8% |
| 6.82 | – | – | COc1ccc([C@@H]2Cc3c(cccc3C(F)(F)F)N(CCN(C)C)C(=O)[C@@H]2OC(C)=O)cc1 | 20% | 31% | 27% |
| 5.96 | – | – | COc1ccc([C@@H]2Cc3c(cccc3C(F)(F)F)N(CCN3CCCC3)C(=O)[C@@H]2C)cc1 | 11% | 8% | 10% |
| – | – | 5.64 | COc1ccc([C@@H]2Cc3c(cccc3C(F)(F)F)N(C(C)CN(C)C)C(=O)[C@@H]2C)cc1 (stereo in doubt; 15o) | 16% | 16% | 16% |
| – | – | 5.23 | COc1ccc([C@@H]2Cc3c(cccc3C(F)(F)F)N(C(C)CN(C)C)C(=O)[C@@H]2C)cc1 (stereo in doubt; 15n) | – | 15% | – |
| 5.38 | – | – | COc1ccc([C@@H]2Cc3c(cccc3C(F)(F)F)N(CCN(C(C)C)C(C)C)C(=O)[C@@H]2C)cc1 | 8% | 14% | 8% |
| 6.02 | – | – | COc1ccc([C@@H]2Cc3c(cccc3C(F)(F)F)N(CCNC(C)C)C(=O)[C@@H]2C)cc1 | 10% | 17% | 15% |
